Rows were chosen to be rich in hits. Some 2.1% of all compounds tested hit in one or more screens of this group.
CDK5 inh: inhibitors of human CDK5/p35 kinase, primary screen, biochemical, single concentration | Cyclin-dependent kinase 5 (Homo sapiens) + Cyclin-dependent kinase 5 activator 1 (Homo … | Recombinant CDK5/p35, ADP-Glo luminescence, 60 min | inhibition, % at 10 µM | 0.01% of 330,000 active | AID 488839, 2010;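 active means highest replicate inhibition of at least 50% and at least 75% of replicates reaching 50%; inconclusive means only one of the two criteria met; inactive means both criteria failed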;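 further: plate controls were DMSO neutral control for no effect and GW8510 at 10 µM for full effect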
SR-BI uptake up: activators of SR-BI mediated DiI-HDL uptake, primary screen, ldlA[mSR-BI] CHO cells, DiI fluorescence; 3 h; 100 = double the neutral-control signal; activation, % at 12.5 µM; 0.096% of 320,000 active;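 active means mean replicate activation of at least 60% and every replicate at or above 60%; inconclusive means mean or all-replicate condition met, but not both; inactive means mean below 60% and not all replicates reaching 60%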;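 further: 0% = median plate neutral-control signal and 100% = twice that signal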
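Assay system: CHO ldlA[mSR-BI] cells, LDL receptor-null, SR-BI overexpressing; medium: Ham's F12 with 0.5% BSA, HEPES 25 mM, pH 7.4; also added: DiI-HDL 10 µg/mL; timing: 3 h uptake period with compound, 37 °C; signal: DiI fluorescence, bottom read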
PKA-R2B act: activators of PKA-R2B holoenzyme, primary screen, biochemical, fluorescence polarization, Cy5-IP20, human; PKA-R2B holoenzyme dissociation; R2B truncated from residue 108, S112A mutant; 0% DMSO only, 100% 113 µM cGMP; activation, % at 11.4 µM; 0.079% of 340,000 active;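 active means activation above a cutoff set at the mean over all compounds plus 3 SD, cut at about 18% in these data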;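 further: higher means more holoenzyme dissociation and a rise in polarization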
Target sequence (P31323 whole entry, looked up, other chains not shown, the tested form may be a part): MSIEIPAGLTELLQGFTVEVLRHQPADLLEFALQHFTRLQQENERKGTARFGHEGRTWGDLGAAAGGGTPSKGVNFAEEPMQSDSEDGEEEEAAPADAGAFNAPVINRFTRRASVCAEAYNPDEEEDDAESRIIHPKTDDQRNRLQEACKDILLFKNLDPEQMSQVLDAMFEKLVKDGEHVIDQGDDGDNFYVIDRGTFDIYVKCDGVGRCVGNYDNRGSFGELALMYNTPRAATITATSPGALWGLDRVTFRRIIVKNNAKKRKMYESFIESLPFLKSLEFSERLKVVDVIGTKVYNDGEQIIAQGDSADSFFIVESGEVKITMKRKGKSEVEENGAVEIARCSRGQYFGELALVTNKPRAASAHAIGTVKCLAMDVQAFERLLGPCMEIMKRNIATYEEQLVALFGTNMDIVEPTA
dFosB act: activators of delta FosB homodimer, primary screen, biochemical, fluorescence polarization, TAMRA-CDK5 oligo, single point; Protein FosB (Mus musculus), P13346; purified delta FosB; percent of positive-control signal above neutral wells; activation, % at 25 µM; 0.99% of 340,000 active; AID 493131, 2011;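 active means mean activation above about 17%, with every replicate also reaching it, limit read from the data, passing the limit was not always enough; inconclusive means only one of the two conditions met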
SR-BI DiI inh: inhibitors of SR-BI mediated HDL lipid uptake, primary screen, ldlA[mSR-BI] cells, fluorescence, single point | inhibition, % at 12.5 µM | 0.96% of 320,000 active | ldlA[mSR-BI] CHO cells, DiI-HDL uptake fluorescence, 3 h | Scavenger receptor class B member 1 (Mus musculus), Q61009;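 active means mean replicate inhibition of at least 70% and a set share of replicates each scoring 70 or more; inconclusive means meets just one of the two criteria; inactive means fails both criteria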;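 further: 0% = median of neutral control wells and 100% = median of positive control wells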
PKA-R1A act: activators of PKA-R1A holoenzyme, primary screen, biochemical, fluorescence polarization, Cy5-IP20, bovine R1A, mouse PKAc; cAMP-dependent protein kinase type I-alpha regulatory subunit (Bos taurus) + …; PKA-R1A dissociation; scaled: DMSO 0%, 113 µM cGMP 100%; activation, % at 11.4 µM; 0.083% of 340,000 active;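 active means percent activation above the mean of all tested compounds plus 3 SD, cut at about 19% in these data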;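 further: higher means more PKAc released from R1A so a rise in polarization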
* marks the source's active call; other numbers are inactive results; ? = inconclusive; · = no result shown.

SMILES | CDK5 inh | SR-BI uptake up | PKA-R2B act | dFosB act | SR-BI DiI inh | PKA-R1A act
Oc1ccc(/C=N/Nc2ccc(C(F)(F)F)cn2)c(O)c1 | 67.2* | -2.1 | -4.0 | 1.9 | 2.1 | -17.6
O=C(COc1ccccc1F)Nc1ccccc1C(=O)NC1CC1 | -5.9 | -14.2 | 11.3 | 2.4 | 14.2 | -11.2
COc1ccc(C)cc1NC(=O)CCc1c(C)nn(-c2ccc(N3CCCCC3)nn2)c1C | 0.3 | -71.1 | -3.4 | -7.4 | 71.1* | 0.5
COc1ccc(CN(C)C(=O)C2CSC3(C)CCC(=O)N23)c(OC)c1 (stereo not drawn) | · | · | 2.7 | · | · | -5.0
O=c1c2sc3ccccc3c2[nH]c(=S)n1CCN1CCOCC1 | -3.8 | 71.3* | -4.2 | -11.2 | -71.3 | 2.1
O=C(N/N=C/c1ccccc1C(=O)O)c1cccc(S(=O)(=O)N2CCCCC2)c1 | -3.5 | 10.6 | 2.9 | -5.1 | -10.6 | -4.8
NC1=NC(c2cn(-c3ccccc3)nc2-c2cccs2)n2c(nc3ccccc32)N1 (stereo not drawn) | -0.4 | 5.8 | -2.5 | 36.8* | -5.8 | -5.8
CC1CCN=C(N)S1 (stereo not drawn) | -0.2 | 11.9 | 2.1 | 1.0 | -11.9 | -1.2
COc1cc(C(=O)N/N=C/c2cc([N+](=O)[O-])cs2)cc(OC)c1OC | -1.1 | -31.4 | 7.8 | -10.4 | 31.4 | -5.7
COc1ccc(/C=C/C(=O)NC(=S)NNC(=O)c2cnccn2)cc1 | 1.1 | -22.1 | -2.7 | 16.9* | 22.1 | 8.4
CCOC(=O)c1sc2nc(C3CC3)cc(-c3ccc(F)cc3)c2c1N | -1.7 | -76.7 | -0.7 | -2.0 | 76.7* | 7.7
O=C(Nc1nc2ccc3ccccc3c2s1)c1ccc(N2CCCCC2)c([N+](=O)[O-])c1 | -2.7 | -64.9 | -10.6 | -5.6 | 64.9 | 4.9
Cc1nc(N2CCCCC2)c2c(C)c(C(=O)Nc3ccc4c(c3)OCCO4)sc2n1 | 0.1 | -77.4 | -9.7 | 1.2 | 77.4* | -10.3
COc1ccc(OC)c(CCNC(=O)C(=O)Nc2ccc3nc4n(c(=O)c3c2)CCCCC4)c1 | -0.6 | -77.1 | -4.3 | 11.3 | 77.1* | -12.5
Cc1[nH]c2ccccc2c1/C=N/Nc1nc(N2CCCCC2)nc(N2CCCCC2)n1 | -0.2 | -90.6 | -9.2 | -2.1 | 90.6* | 5.1
Cc1ccc(-c2cc(-c3ccc(C)cc3O)[nH]n2)cc1 | -0.4 | -100.4 | -7.5 | -5.0 | 100.4* | -4.2
COc1cc(NC(=O)c2cc3ccccc3cc2OC)ccc1NC(=O)c1cccs1 | -1.3 | · | -5.7 | -3.9 | 70.8* | -0.5
CN1CCN(C(=O)CCn2c(=S)[nH]c3ccccc3c2=O)CC1 | · | · | 2.8 | · | · | 10.8
CC(C)Cc1nc(C(N)=O)c2[nH]c(=O)n(-c3ccc(F)cc3)c2n1 | 0.2 | 34.2 | 3.5 | -13.9 | -34.2 | -2.7
COCCn1c(C)cc(/C=N/NC(=O)c2cc3ccccc3cc2O)c1C | -0.8 | -95.3 | -2.1 | -3.7 | 95.3* | -12.2
CCCNC(=O)C[C@@H]1C[C@@H]2c3cc(NS(=O)(=O)c4ccc(OC)cc4)ccc3O[C@@H]2[C@@H](CO)O1 | · | · | 7.7 | · | · | -4.0
O=C(c1cc(Br)c[nH]1)N1CCSCC1 | -1.0 | -0.4 | -6.9 | 3.9 | 0.4 | -6.4
CC1CCc2c(nc3ncnn3c2NCCc2ccccc2F)C1 (stereo not drawn) | 0.0 | -73.3 | 5.2 | -8.8 | 73.3* | 4.5
O=C(/C=C/c1cccs1)NC(=S)Nc1ccc(C(=O)O)cc1 | -5.4 | · | -13.1 | 0.4 | · | -1.5
O=C(Nc1ccc(N2CCCC2)cc1)C(c1ccccc1)c1ccccc1 | 1.0 | -40.3 | 0.6 | 76.8* | 40.3 | 2.3
SMILES | CDK5 inh | SR-BI uptake up | PKA-R2B act | dFosB act | SR-BI DiI inh | PKA-R1A act
COc1ccc(NC(=O)C(=O)c2cn(CC(=O)N3CCCC3)c3ccccc23)cc1OC | -0.4 | -79.8 | -6.4 | -6.5 | 79.8* | -8.0
CCc1noc(C)c1C(=O)N1CCN(S(=O)(=O)c2ccc(Cl)s2)CC1 | -0.7 | 17.9 | -5.0 | 4.0 | -17.9 | 6.2
CCN(CC)c1ccc(/C=N/NC(=O)c2ccoc2C)c(O)c1 | 3.9 | -100.1 | -13.9 | -11.2 | 100.1* | -5.4
Cc1nn(-c2ccccc2)c(N2CCCC2)c1/C=N/Nc1ccc(S(=O)(=O)Nc2ccccc2)cc1[N+](=O)[O-] | 2.7 | -124.6 | -10.7 | -10.6 | 124.7* | -4.3
CCOC(=O)c1ccc(CNC(=O)C2CCC(=O)N(CCc3ccccc3)C2)o1 (stereo not drawn) | 0.4 | -7.1 | 2.0 | -9.7 | 7.1 | 4.6
CCCCCCN1C=C/C(=C\C=C(C#N)C#N)c2ccccc21 | 5.7 | -75.9 | -5.8 | -23.9 | 75.9* | -2.0
Cc1ccc(S(=O)(=O)N/N=C\c2ccc3c(c2)OCO3)c(C)c1 | -0.2 | -2.2 | -4.4 | -0.6 | 2.2 | -5.0
C#CCOc1ccc(/C=N/O)cc1Cl | 3.4 | 84.2* | -2.1 | 2.4 | -84.2 | -7.6
Cc1cccc2sc(NC(=O)c3ccc(Cl)s3)nc12 | 0.2 | -76.1 | 4.2 | 1.1 | 76.1* | -10.1
CCN1CCc2c(OCc3ccccc3)cccc2C1=O | -1.4 | -80.1 | -9.8 | -9.2 | 80.1* | -3.6
NS(=O)(=O)c1cccc(NC(=O)COC(=O)CNC(=O)c2ccc(-c3ccccc3)cc2)c1 | -0.1 | 10.5 | 3.0 | 4.5 | -10.5 | -5.9
CCOC(=O)C1=C(COC(=O)c2ccc(OC)c(S(=O)(=O)N3CCOCC3)c2)NC(=O)NC1C (stereo not drawn) | -2.5 | -19.2 | -8.1 | -10.3 | 19.2 | 4.0
Cc1ccc(CC2(c3ccccc3)NC(=O)NC2=O)cc1 (stereo not drawn) | -2.0 | 25.4 | 3.5 | -8.7 | -25.4 | 5.9

From PubChem BioAssay
